Assay results: paper PMC8293762 (Slas Discovery, 2021)

How the values were obtained:
HCN4 [1] = molecular target: T1, HCN4 (Homo sapiens, UniProt Q9Y3Q4); type: cell-based; conditions: six repetitive hyperpolarization pulses, Fig. 2A,B
T1 sequence (Q9Y3Q4 1-1203): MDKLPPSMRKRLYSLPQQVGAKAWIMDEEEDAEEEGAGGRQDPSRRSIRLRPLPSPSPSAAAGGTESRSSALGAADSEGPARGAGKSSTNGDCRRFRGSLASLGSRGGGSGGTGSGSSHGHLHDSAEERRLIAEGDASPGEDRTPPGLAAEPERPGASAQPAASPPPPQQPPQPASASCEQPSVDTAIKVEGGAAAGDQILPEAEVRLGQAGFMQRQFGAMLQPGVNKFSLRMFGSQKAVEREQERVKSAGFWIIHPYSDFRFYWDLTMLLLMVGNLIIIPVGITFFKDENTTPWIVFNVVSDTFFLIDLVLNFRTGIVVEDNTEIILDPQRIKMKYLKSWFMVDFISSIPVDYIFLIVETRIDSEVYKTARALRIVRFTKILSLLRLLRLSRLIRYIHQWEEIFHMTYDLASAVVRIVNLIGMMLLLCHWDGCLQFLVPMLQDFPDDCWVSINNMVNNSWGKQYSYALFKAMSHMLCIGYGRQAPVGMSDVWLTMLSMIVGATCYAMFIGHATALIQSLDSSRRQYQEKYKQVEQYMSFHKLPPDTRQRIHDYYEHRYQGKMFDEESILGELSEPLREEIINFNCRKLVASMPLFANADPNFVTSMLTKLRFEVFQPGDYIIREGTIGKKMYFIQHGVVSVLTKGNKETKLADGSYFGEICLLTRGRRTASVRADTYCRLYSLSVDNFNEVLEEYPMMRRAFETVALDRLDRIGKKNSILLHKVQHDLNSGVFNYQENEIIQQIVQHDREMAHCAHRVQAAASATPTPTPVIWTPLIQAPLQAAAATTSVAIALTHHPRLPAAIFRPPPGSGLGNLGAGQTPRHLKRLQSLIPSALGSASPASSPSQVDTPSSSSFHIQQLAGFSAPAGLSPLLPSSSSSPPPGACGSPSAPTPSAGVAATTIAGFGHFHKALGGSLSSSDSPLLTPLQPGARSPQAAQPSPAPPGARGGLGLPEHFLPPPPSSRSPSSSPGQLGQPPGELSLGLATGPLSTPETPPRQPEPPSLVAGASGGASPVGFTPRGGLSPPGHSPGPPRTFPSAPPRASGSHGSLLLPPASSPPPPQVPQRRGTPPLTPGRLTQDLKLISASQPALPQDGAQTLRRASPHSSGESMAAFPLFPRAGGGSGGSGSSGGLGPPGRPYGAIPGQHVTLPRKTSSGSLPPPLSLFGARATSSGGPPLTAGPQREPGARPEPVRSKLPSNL

[2] = system: isolated rat right atrium; assay: Heart rate in isolated rat right atrium in vitro; conditions: data not shown
HCN4 [3] = molecular target: T1, HCN4; assay: Random screening of ~16,000 compounds for HCN4 blockade, IonWorks; type: cell-based; conditions: six-pulse protocol; blockade traces, Fig. 3C
Summary of the method: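 Human HCN4 (Thr110Ser) stably expressed in CHO-K1 cells, grown at 37 °C, then held at 30 °C for 2−8 days before recording. Perforated-patch (amphotericin B) IonWorks recording, SH mode then PPC mode. Held at −30 mV with a +10 mV leak prepulse, then six hyperpolarizing pulses. Test compound at 30 μM, DMSO 0.3% per well. Current at end of last pulse read before and 5−10 min after addition; percent inhibition from post/pre ratio.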

Use dependence of HCN4 blockade according to pulse number (HCN4 [1]) | Molecule | Effect on heart rate in isolated rat right atrium [2] | Use dependence of HCN4 blockade over six pulses (HCN4 [3])
use-dependent blockade | COc1cc2c(cc1OC)CC(=O)N(CCCN(C)C[C@H]1Cc3cc(OC)c(OC)cc31)CC2 [Ivabradine] | – | –
– | COc1cc(Cl)c(S(=O)(=O)N[C@@H](C)C(=O)N2CCC(N3CCCCC3)CC2)cc1Cl [T-478, N-[(2S)-1-([1,4′-bipiperidin]-1′-yl)-1-oxopropan-2-yl]-2,5-dichloro-4-methoxybenzene-1-sulfonamide] | reduced heart rate | use-dependent blockade
– | FC(F)(F)c1cccc(-c2ccc3c(c2)CNCC3)c1 [T-524, 7-[3-(trifluoromethyl)phenyl]-1,2,3,4-tetrahydroisoquinoline] | reduced heart rate | almost the same blockade or even a decreasing blockade over six pulses
– | O=C(c1ccc(-n2cccn2)nc1)N1CCN2C(=O)OC(c3ccccc3)(c3ccccc3)[C@H]2C1 [T-788, (8aR)-1,1-diphenyl-7-[6-(1H-pyrazol-1-yl)pyridine-3-carbonyl]hexahydro-3H-[1,3]oxazolo[3,4-a]pyrazin-3-one] | reduced heart rate | almost the same blockade or even a decreasing blockade over six pulses
– | ZD7288 [reference compound] | – | almost the same blockade or even a decreasing blockade over six pulses
